Assay outcomes as filed in PubChem.
CHO parental Ca: counter-screen for OX1R antagonists: effect in parental CHO cells. hit rate 0.63% among 330,000. inhibition, % at 5.6 µM. parental CHO-K1, ATP-induced calcium, Fluo-8 fluorescence. AID 463079;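 active means inhibition above that plate's mean sample inhibition plus 3 SD, cut at about 26% in these data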
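Assay system – parental CHO cells · Reagent – ATP stimulus · Detection – intracellular calcium via Fluo-8 no-wash fluorescent dye · Evaluation – percent inhibition of ATP-evoked calcium rise, normalized to controls · Controls – ATP wells versus no-ATP DMSO wells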
OX1R antag-1: antagonists of human orexin 1 receptor; O43613; CHO/OX1R cells, Fluo-8 calcium fluorescence, orexin A; inhibition, % at 5 µM; hit rate 0.43% among 330,000;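 active means inhibition above its plate's threshold, mean inhibition of all tested compounds on the plate plus 3 SD, cut at about 37% in these data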
Target sequence (O43613 whole entry, looked up): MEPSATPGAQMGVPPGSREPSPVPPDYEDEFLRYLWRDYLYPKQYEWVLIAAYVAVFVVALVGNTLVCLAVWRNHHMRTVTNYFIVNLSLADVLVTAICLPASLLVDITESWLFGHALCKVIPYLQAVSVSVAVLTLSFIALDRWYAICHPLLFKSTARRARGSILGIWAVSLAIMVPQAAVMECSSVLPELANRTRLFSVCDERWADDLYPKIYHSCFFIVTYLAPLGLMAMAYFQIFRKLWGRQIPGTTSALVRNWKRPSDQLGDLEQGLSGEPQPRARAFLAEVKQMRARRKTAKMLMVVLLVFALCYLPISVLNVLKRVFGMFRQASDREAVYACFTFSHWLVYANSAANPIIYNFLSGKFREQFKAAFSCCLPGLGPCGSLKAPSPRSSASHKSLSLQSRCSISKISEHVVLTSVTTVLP
OX1R antag-2: OX1R (human) antagonism; O43613; OX1R-expressing cells, FRET antagonist read-out; inhibition, % at 6.6 µM; hit rate 1.8% among 330,000; AID 485270; in the data active means inhibition mostly above about 38%, no sharp cut-off; inactive means mostly below about 40%
M1 PAM parental: nonselective activator or artifact in parental CHO-K1 calcium assay. AID 602247. ATP EC20, Fluo-8 calcium fluorescence; 0% at ATP EC20, 100% at ATP max. hit rate 0.02% among 360,000. activation, % at 3 µM;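 active means activation above the run cutoff, the mean activation of all test compounds plus 3 SD, cut at about 40% in these data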;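 further: peak over basal fluorescence ratio in a 140 s read after ATP addition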
M1 ag parental: nonselective activator or artifact in parental CHO-K1 cells; activation, % at 3 µM; Fluo-8 calcium fluorescence; scaled to maximal ATP response, vehicle zero; hit rate 0.48% among 360,000; in the data active means activation above about 15%;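 further: untransfected CHO-K1 host cells lacking M1 receptor as counterscreen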
CHO-K1 Ca antag: nonselective inhibitor or artifact in parental CHO-K1 cells; ATP-induced calcium, Fluo-8 fluorescence; inhibition, % at 3 µM; hit rate 0.6% among 360,000; AID 602250;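 active means inhibition above a per-plate cutoff, the plate's mean sample inhibition plus 3 SD, cut at about 24% in these data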
Large screens that a line does not name were inactive. Only some compounds are listed: those with a hit (about 2.9% of all), similar ones and a draw of the others.

CCCCNC(=O)COC(=O)CNC(=O)c1cc(Cl)cc([N+](=O)[O-])c1	OX1R antag-2 77
COc1ccc(CCNC(=O)CCCOc2ccc(C)cc2)cc1OC	none
COc1ccc(NC(=S)N2CCN(S(=O)(=O)c3ccccc3)CC2)cc1	none (no result: CHO parental Ca, OX1R antag-1, OX1R antag-2)
Cc1c(Cl)cccc1NC(=O)c1ccccc1-c1ccccc1C(=O)O	none
CCC1Sc2ccc(S(=O)(=O)CCC(=O)Nc3ccc(OC(F)(F)F)cc3)cc2NC1=O (centres undefined)	none
N#Cc1cc2c(=O)n3ccccc3nc2n(CCCN2CCOCC2)c1=O	OX1R antag-2 53.9
O=C1NC[C@@H](CCCCN2C[C@H](Cc3ccc(O)cc3)N(CCc3ccccc3)C(=O)C2=O)N(CCc2ccc(O)cc2)C1=O	none (no result: CHO parental Ca, OX1R antag-1, OX1R antag-2)
Cc1cccc(-n2c(O)c(C=NC3CCS(=O)(=O)C3)c3ccccc3c2=O)c1C (centres undefined)	none
CCOc1ccc(CN2CCN(S(=O)(=O)c3ccc(NC(C)=O)cc3)CC2)cc1	M1 ag parental 22
Cc1cccn2c(=O)c3cc(C(=O)NCc4ccccc4)c(=N)n(CCCN4CCOCC4)c3nc12	none (no result: CHO parental Ca, OX1R antag-1, OX1R antag-2)
Cc1ccc(NC(=O)Cn2nc(C(=O)O)c3ccccc3c2=O)cc1S(=O)(=O)N1CCCCCC1	none (no result: CHO parental Ca, OX1R antag-1, OX1R antag-2)
CC(C)C(NC(=O)C(NC(=O)C1OC2OC(C)(C)OC2C2OC(C)(C)OC12)C(C)C)C(=O)O (centres undefined)	none
O=C(C(Cc1ccccc1)N1C(=O)c2ccccc2C1=O)N1CCc2ccccc21 (centres undefined)	CHO-K1 Ca antag 25.5
COc1ccc(NC(=O)c2sc(-c3ccccc3)nc2C)c(OC)c1	OX1R antag-2 43
COc1ccc(C(=O)NC(C)c2ccncc2)cc1S(=O)(=O)N(C)Cc1ccccc1 (centres undefined)	none
CC(C)(C)C(=O)Nc1sc2c(c1C#N)CCN(Cc1ccccc1)C2	none
N#CC(C#N)=C1C=CC=CN1/C(=C\c1ccco1)C(=O)c1ccccc1	none
CC(C)CC(=O)Nc1nnc(S(=O)(=O)N2CCc3ccccc32)s1	CHO-K1 Ca antag 28.5
CC(C)(O)c1ccc2c(c1)CCC1C(C)(C(=O)O)CCCC21C (centres undefined)	none
O=C(Cn1nnc2ccccc2c1=O)NCC1CCC(C(=O)O)CC1 (centres undefined)	M1 ag parental 18
O=C1/C(=C/c2cccc(F)c2)Oc2cc(O)ccc21	M1 ag parental 15
O=S(=O)(c1ccc(SCCOc2ccc(Br)cc2)nc1)N1CCCC1	none
O=C(N/N=C/c1cc2c(c([N+](=O)[O-])c1)OCO2)c1ccncc1	OX1R antag-2 54.0
S=C(NCc1ccc(Cl)cc1Cl)NC1CCCCC1	CHO parental Ca 28
COc1ccc(OCCCC(=O)OC(C)C(=O)Nc2cccc(C(C)=O)c2)cc1 (centres undefined)	OX1R antag-2 64.2
O=C(O)c1cccc(N2C(=O)c3ccc4c5c(ccc(c35)C2=O)C(=O)N(c2cccc(C(=O)O)c2)C4=O)c1	OX1R antag-2 74
CC(NC(=O)CN1C(=O)c2ccccc2C1=O)c1ccccc1 (centres undefined)	none
COc1ccc(NC(=O)C2CCCN(S(=O)(=O)c3cccc4cccnc34)C2)c(OC)c1 (centres undefined)	none
CC(=O)c1cccc(NC(=O)CSc2n[nH]c(=O)n2C2CC2)c1	none
Cc1nc(-c2cccc(NC(=O)c3ccco3)c2)cs1	none (no result: CHO parental Ca, OX1R antag-1, OX1R antag-2)
COCCN(C(=O)CSc1nc2ccccc2o1)c1c(N)n(Cc2ccccc2)c(=O)[nH]c1=O	none
COCCNc1ccc(S(=O)(=O)N2CCCC2)cc1[N+](=O)[O-]	none
CCC(=O)N1CCc2cc(S(=O)(=O)CCC(=O)N3CCN(c4ccc(C(C)=O)cc4)CC3)ccc21	none
COc1cc(OC)cc(C(=O)NC2CC(C)(C)NC(C)(C)C2)c1	none
Cc1c(C(=O)N/N=C/c2ccc(O)cc2)sc(=S)n1C	none
Cc1onc(-c2ccccc2)c1C(=O)NNC(=O)c1ccccc1	none
COC(=O)/C=c1/s/c(=C(\C#N)C(=O)NCc2ccco2)n(-c2ccccc2)c1=O	none
Cc1nn(-c2ccccc2)c(Cl)c1C(=O)N1CCN(c2ncnc3c2cnn3-c2ccccc2)CC1	CHO parental Ca 78, OX1R antag-1 51, OX1R antag-2 83
Cc1ccccc1OCCC(=O)OCC(=O)c1c(N)n(CC(C)C)c(=O)n(C)c1=O	CHO parental Ca 46, M1 ag parental 15, CHO-K1 Ca antag 24
CCOc1c(O)ccc(/C=C2\SC(=S)NC2=O)c1[N+](=O)[O-]	OX1R antag-2 49.5
COCCCNc1nc(N)c([N+](=O)[O-])c(Nc2ccccc2OC)n1	M1 ag parental 20.4
Cc1[nH]c(=O)sc1C(=O)NCc1ccc([N+](=O)[O-])cc1	CHO-K1 Ca antag 35 (no result: CHO parental Ca, OX1R antag-1, OX1R antag-2)
COc1cc(/C=N/NC(=O)Cc2ccccc2)ccc1Oc1ccc([N+](=O)[O-])cc1[N+](=O)[O-]	CHO parental Ca 29
CC(=O)c1cn(CCOc2cc(C)ccc2C)c2ccccc12	CHO parental Ca 32.6
Cc1nc(-c2cccc(NC(=O)c3ccc(-n4cccn4)cc3)c2)cs1	OX1R antag-2 52
C=CCN(CC=C)S(=O)(=O)c1ccc2nc(NC(=O)C(C)C)sc2c1	M1 PAM parental 43, M1 ag parental 33
CCC(C)NC(=S)NNC(=O)c1ccncc1 (centres undefined)	CHO-K1 Ca antag 26.5
COc1cc(C(=S)N2CCOCC2)ccc1OC(=O)c1ccc(Br)cc1	CHO-K1 Ca antag 28.0 (no result: CHO parental Ca, OX1R antag-1, OX1R antag-2)
O=c1cc(-c2ccccc2Cl)oc2c(NS(=O)(=O)c3cc(Cl)cc(Cl)c3O)ccc(O)c12	CHO parental Ca 75, OX1R antag-2 70
O=C(O)c1ccc2c(c1)C(=O)N(c1cccc(-c3nc4ccccc4s3)c1)C2=O	CHO-K1 Ca antag 24
COc1ccccc1NS(=O)(=O)c1cccc(NC(=O)Nc2cccc(Cl)c2)c1	CHO parental Ca 30, CHO-K1 Ca antag 34
COc1cc(Nc2ccc(S(N)(=O)=O)cc2)c([N+](=O)[O-])nc1[N+](=O)[O-]	OX1R antag-2 48
O=C(NC(=S)Nc1ncccn1)c1ccc(Cl)cc1Cl	M1 ag parental 21
CCN(CC)c1ccc(-c2nnc(SCC(=O)N(CCOC)c3c(N)n(CC(C)C)c(=O)[nH]c3=O)o2)cc1	OX1R antag-2 56.5
O=[N+]([O-])c1ccccc1/C=N/N1CCN(c2ccc(Cl)cc2)CC1	none
O=[N+]([O-])c1ccc2nc(/C=C/c3ccc(Cl)cc3)[nH]c2c1	CHO parental Ca 29.4, OX1R antag-2 76.6
CC1CCN(CC(O)CN2c3ccccc3Sc3ccccc32)CC1 (centres undefined)	M1 ag parental 25
CC(=O)c1ccc(NC(=O)Nc2ccc(Cl)cc2)cc1	M1 ag parental 17
O=C(c1ccc(=O)[nH]c1)N(c1ccccc1)C(CCc1ccccc1)c1nc2ccccc2[nH]1 (centres undefined)	none (no result: CHO parental Ca, OX1R antag-1, OX1R antag-2)
O=C(NCc1ccccc1F)c1ccc(S(=O)(=O)N2CCCC2)cc1	none (no result: CHO parental Ca, OX1R antag-1, OX1R antag-2)
c1ccc(CN2CCC(Nc3nc(-c4cccs4)nc4ccccc34)CC2)cc1	M1 ag parental 16
O=C(CSc1ccc(-c2cccc([N+](=O)[O-])c2)nn1)N1CCCC1	OX1R antag-2 71.8
CC1CCN(C(=O)c2ccc([N+](=O)[O-])o2)CC1	OX1R antag-2 44
O=C(NCCN1CCC(n2c(=O)[nH]c3ccccc32)CC1)N1c2ccccc2Sc2ccccc21	none (no result: CHO parental Ca, OX1R antag-1, OX1R antag-2)
Cc1ccc2c(c1)C1(OCCCO1)C(=O)N2	none
CSc1nc2c(c(-c3ccc(O)cc3)c1C#N)CCC2	CHO parental Ca 48.0
Cc1ccc(-n2c(Cc3cccs3)nnc2SCC(=O)Nc2ccc(S(N)(=O)=O)cc2)cc1	CHO-K1 Ca antag 25
CCN1CCN(c2cc(C)nc(-c3ccccc3O)n2)CC1	none
